Test results published in ChEMBL document CHEMBL3351397, “Synthesis and bioactivity of novel amino-pyrazolopyridines” (Eur J Med Chem, 2014).
pIC50: −log10 of the molar value. Calls of active or inactive are those of the source. The rule behind the calls is not given here.

What was measured:
K562 [1] = test: Cytotoxicity against human K562 cells after 24 to 72 hrs by CellTiter-Glo luminescent cell viability assay; type: functional, cell-based
How it was run: (§1)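 K562 cells were grown in RPMI with 10% FCS and 1% antibiotic-antimycotic at 37 °C, 5% CO2. Cells were exposed to a range of concentrations for 24 and 72 h and metabolic activity was read. Data were normalized to untreated control as % viable cells, mean ± SD of three determinations, with IC50 derived from dose-response curves.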

PBMC = test: Cytotoxicity against human PBMCs after 24 to 72 hrs by CellTiter-Glo luminescent cell viability assay; type: cell-based; conditions: for Activity: human, pbmc
How it was run: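 PBMCs from healthy donors were isolated by Ficoll centrifugation (400 g, 20 min) of blood diluted 1:1 in RPMI, then washed 2–3 times. Cells rested 24 h at 37 °C, 5% CO2 before dosing. They were then treated as for K562: 40 µM screen and dose-response at 24 and 72 h, % viable versus control, mean ± SD of three determinations.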

[2] = target: T1, Nuclear factor NF-kappa-B complex (Homo sapiens) (UniProt Q00653+P19838+Q04206); test: Inhibition of TNFalpha-induced NF-kB transactivation in human K562 cells after 8 hrs by luciferase reporter gene assay
K562 [3] = test: Induction of apoptosis in human K562 cells assessed as induction of caspase 3/7 activity at 40 uM after 8 to 48 hrs by luminescent assay relative to untreated control in presence of 50 uM z-VAD; type: functional, cell-based
How it was run: (§2)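 Caspase-Glo 3/7 readout at 3 × 10⁵ cells/mL. Cells were pretreated 1 h with the pan-caspase inhibitor Z-VAD(OMe)-FMK, then exposed to compounds at 40 µM for 8, 24 and 48 h. Culture was mixed 1:1 with reagent for 1 h at room temperature; luminescence is expressed as fold change over untreated cells.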

U-937 [4] = test: Induction of apoptosis in human U937 cells assessed as induction of caspase 3/7 activity at 40 uM after 8 hrs by luminescent assay relative to untreated control; type: functional
How it was run: (§3)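 Cells at 3 × 10⁵/mL were treated with test compounds at 40 µM for 8, 24 or 48 h. Culture was then mixed 1:1 with Caspase-Glo 3/7 reagent and incubated 1 h at room temperature; the reagent lyses cells, caspase cleaves the substrate and luciferase gives luminescence. Results are fold change versus untreated cells.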

K562 [5] = test: Induction of apoptosis in human K562 cells assessed as induction of caspase 3/7 activity at 40 uM after 48 hrs by luminescent assay relative to untreated control; type: functional; how it was run: as §3
Jurkat [6] = test: Induction of apoptosis in human Jurkat cells assessed as induction of caspase 3/7 activity at 40 uM after 8 hrs by luminescent assay relative to untreated control; type: functional; how it was run: as §3
Jurkat [7] = test: Induction of apoptosis in human Jurkat cells assessed as induction of caspase 3/7 activity at 40 uM after 24 hrs by luminescent assay relative to untreated control; type: functional; how it was run: as §3
Jurkat [8] = test: Induction of apoptosis in human Jurkat cells assessed as induction of caspase 3/7 activity at 40 uM after 48 hrs by luminescent assay relative to untreated control; type: functional; how it was run: as §3
Jurkat [9] = test: Induction of apoptosis in human Jurkat cells assessed as induction of caspase 3/7 activity at 40 uM after 8 to 48 hrs by luminescent assay relative to untreated control in presence of 50 uM z-VAD; type: functional, cell-based; how it was run: as §2
[10] = target: T1, Nuclear factor NF-kappa-B complex (Homo sapiens); test: Inhibition of TNFalpha-induced NF-kB transactivation in human K562 cells at 40 uM after 8 hrs by luciferase reporter gene assay
K562 [11] = test: Induction of apoptosis in human K562 cells assessed as induction of caspase 3/7 activity at 40 uM after 24 hrs by luminescent assay relative to untreated control; type: functional; how it was run: as §3
U-937 [12] = test: Induction of apoptosis in human U937 cells assessed as induction of caspase 3/7 activity at 40 uM after 24 hrs by luminescent assay relative to untreated control; type: functional; how it was run: as §3
U-937 [13] = test: Induction of apoptosis in human U937 cells assessed as induction of caspase 3/7 activity at 40 uM after 48 hrs by luminescent assay relative to untreated control; type: functional; how it was run: as §3
K562 [14] = test: Induction of apoptosis in human K562 cells at 40 uM after 72 hrs using Hoechst 33342 by fluorescence microscopy; type: functional, cell-based
How it was run: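 K562 cells were treated 72 h at 40 µM, then stained with Hoechst 33342 for 15 min at 37 °C. Nuclear morphology, scored as condensed nuclei, was examined by fluorescence microscopy. Etoposide served as positive control.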

K562 [15] = test: Induction of apoptosis in human K562 cells assessed as induction of caspase 3/7 activity at 40 uM after 8 hrs by luminescent assay relative to untreated control; type: functional; how it was run: as §3
K562 [16] = test: Cytotoxicity against human K562 cells at 40 uM assessed as reduction in cell viability after 72 hrs by CellTiter-Glo luminescent assay relative to control; type: functional
How it was run: (§4)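 K562 cells in RPMI/10% FCS at 37 °C, 5% CO2 were exposed to a single 40 µM concentration for 24 or 72 h. Metabolic activity was normalized to untreated control as % viable cells, mean ± SD of three determinations. Etoposide served as positive control.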

U-937 [17] = test: Induction of apoptosis in human U937 cells assessed as induction of caspase 3/7 activity at 40 uM after 8 to 48 hrs by luminescent assay relative to untreated control in presence of 50 uM z-VAD; type: functional, cell-based; how it was run: as §2
[18] = target: T1, Nuclear factor NF-kappa-B complex (Homo sapiens); test: Inhibition of TNFalpha-induced NF-kB pathway in human K562 cells after 8 hrs by luciferase reporter gene assay; type: cell-based
How it was run: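 K562 cells were electroporated with an NF-κB-RE firefly luciferase reporter (5 µg) plus phRG-TK Renilla plasmid, then recovered 24 h in RPMI/10% FCS. Cells were resuspended at 1 × 10⁶/mL in RPMI/0.1% FCS, pretreated 2 h, then stimulated with TNFα 20 ng/mL for 6 h (8 h total). Dual-Glo firefly/Renilla ratio read at 22 °C; three independent experiments.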

K562 [19] = test: Cytotoxicity against human K562 cells assessed as reduction in cell viability at 40 uM after 24 hrs by CellTiter-Glo luminescent assay; type: functional; how it was run: as §4
K562 [20] = test: Cytotoxicity against human K562 cells after 72 hrs by CellTiter-Glo luminescent cell viability assay; type: functional, cell-based; conditions: K562, 72 h; how it was run: as §1
K562 [21] = test: Cytotoxicity against human K562 cells assessed as reduction in cell viability at 8.2 uM after 24 hrs by CellTiter-Glo luminescent assay; type: functional, cell-based
[22] = target: T1, Nuclear factor NF-kappa-B complex (Homo sapiens); test: Inhibition of TNFalpha-induced NF-kB pathway in human K562 cells assessed as inhibition of IL-8 release preincubated for 2 hrs before TNFalpha addition measured after 24 hrs by sandwich ELISA; type: cell-based
How it was run: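 K562 cells were pretreated 2 h with compound, then activated with TNFα 20 ng/mL for 22 h (24 h total). Supernatant IL-8 was quantified by sandwich ELISA: pre-coated anti-IL-8 wells for 2 h at room temperature, peroxidase-conjugated polyclonal anti-IL-8 for 60 min, then H2O2/TMB colorimetric development. Mean ± SD of three determinations.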

T1 sequence (P19838 whole entry, looked up): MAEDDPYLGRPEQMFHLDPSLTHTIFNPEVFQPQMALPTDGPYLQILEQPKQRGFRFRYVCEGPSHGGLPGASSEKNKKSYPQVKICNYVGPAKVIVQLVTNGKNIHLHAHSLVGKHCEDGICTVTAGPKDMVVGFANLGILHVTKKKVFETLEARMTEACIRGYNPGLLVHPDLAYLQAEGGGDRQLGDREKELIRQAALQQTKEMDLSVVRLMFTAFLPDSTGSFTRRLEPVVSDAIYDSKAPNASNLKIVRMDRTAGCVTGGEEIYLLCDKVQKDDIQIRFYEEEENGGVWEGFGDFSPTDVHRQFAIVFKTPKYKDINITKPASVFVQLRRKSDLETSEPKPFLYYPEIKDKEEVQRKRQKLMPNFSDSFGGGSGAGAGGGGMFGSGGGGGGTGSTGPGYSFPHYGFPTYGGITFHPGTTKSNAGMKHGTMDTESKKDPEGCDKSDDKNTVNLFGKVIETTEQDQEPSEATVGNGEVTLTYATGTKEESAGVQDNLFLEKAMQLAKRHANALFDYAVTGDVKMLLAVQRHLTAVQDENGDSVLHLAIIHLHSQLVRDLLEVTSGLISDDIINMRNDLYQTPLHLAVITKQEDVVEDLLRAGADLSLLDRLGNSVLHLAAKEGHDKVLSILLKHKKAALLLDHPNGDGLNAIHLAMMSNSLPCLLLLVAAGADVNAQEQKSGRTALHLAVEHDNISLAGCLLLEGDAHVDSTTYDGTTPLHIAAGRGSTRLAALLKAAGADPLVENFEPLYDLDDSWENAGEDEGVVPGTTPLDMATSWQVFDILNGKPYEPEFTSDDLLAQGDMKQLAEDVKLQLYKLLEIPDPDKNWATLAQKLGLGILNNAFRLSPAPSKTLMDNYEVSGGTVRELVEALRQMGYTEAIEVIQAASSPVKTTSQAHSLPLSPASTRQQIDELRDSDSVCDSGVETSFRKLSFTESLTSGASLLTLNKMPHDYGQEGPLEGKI
T1 sequence (Q00653 whole entry, looked up): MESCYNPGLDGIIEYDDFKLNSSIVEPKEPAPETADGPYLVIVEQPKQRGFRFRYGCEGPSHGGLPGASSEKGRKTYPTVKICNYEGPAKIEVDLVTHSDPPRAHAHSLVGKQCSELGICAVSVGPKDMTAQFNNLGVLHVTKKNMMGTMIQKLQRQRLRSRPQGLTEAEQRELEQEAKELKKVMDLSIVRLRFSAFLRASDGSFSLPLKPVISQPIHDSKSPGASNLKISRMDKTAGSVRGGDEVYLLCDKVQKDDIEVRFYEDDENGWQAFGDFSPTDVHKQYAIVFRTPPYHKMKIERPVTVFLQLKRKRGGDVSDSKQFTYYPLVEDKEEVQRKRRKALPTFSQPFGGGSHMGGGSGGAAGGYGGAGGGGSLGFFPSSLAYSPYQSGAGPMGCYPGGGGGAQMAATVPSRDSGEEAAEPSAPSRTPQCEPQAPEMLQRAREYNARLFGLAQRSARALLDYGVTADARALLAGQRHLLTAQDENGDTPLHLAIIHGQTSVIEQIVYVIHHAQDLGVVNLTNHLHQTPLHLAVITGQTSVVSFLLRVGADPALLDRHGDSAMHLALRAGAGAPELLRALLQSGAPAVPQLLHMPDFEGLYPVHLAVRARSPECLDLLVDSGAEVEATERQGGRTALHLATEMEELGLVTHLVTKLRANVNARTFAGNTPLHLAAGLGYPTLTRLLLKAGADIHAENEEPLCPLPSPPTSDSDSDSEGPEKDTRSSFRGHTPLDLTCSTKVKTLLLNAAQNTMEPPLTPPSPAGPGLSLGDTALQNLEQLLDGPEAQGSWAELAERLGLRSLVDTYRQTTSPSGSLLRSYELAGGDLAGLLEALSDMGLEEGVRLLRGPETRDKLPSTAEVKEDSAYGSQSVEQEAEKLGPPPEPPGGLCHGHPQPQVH
T1 sequence (Q04206 whole entry, looked up): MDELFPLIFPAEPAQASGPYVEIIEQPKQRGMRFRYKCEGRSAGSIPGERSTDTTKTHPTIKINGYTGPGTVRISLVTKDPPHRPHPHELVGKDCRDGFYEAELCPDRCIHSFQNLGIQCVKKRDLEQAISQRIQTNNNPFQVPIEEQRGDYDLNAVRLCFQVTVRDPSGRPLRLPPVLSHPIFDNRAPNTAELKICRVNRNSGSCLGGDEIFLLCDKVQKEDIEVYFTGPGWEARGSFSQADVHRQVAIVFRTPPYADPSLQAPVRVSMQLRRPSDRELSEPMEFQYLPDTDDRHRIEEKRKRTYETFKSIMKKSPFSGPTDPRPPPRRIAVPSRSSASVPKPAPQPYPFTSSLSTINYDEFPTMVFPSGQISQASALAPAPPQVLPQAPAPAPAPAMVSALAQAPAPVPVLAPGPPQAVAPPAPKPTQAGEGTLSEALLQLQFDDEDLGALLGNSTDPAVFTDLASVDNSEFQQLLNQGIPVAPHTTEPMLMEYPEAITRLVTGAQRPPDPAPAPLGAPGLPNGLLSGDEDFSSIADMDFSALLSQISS

inhibition [2] | inhibition [10] | SMILES | pIC50 (K562 [1]) | Activity (PBMC) | Activity (K562 [3]) | Fold change (U-937 [4]) | Activity (K562 [5]) [%] | Activity (Jurkat [6]) [%] | Activity (Jurkat [7]) [%] | Fold change (Jurkat [8]) | Activity (Jurkat [9]) | Activity (K562 [11]) | Activity (U-937 [12]) [%] | Activity (U-937 [13]) [%] | Activity (K562 [14]) | Fold change (K562 [15]) | Activity (K562 [16]) [%] | Activity (U-937 [17]) | other results
Dose-dependent effect | Active | Nc1n[nH]c2ncc3c(c12)-c1ccccc1CC3 | 4.56 | Non-toxic | inactive | 11.7 | 2.23 | 2.86 | 2.73 | 2.05 | inactive | 2.5 | 5.84 | 1.74 | Active | 1.37 | >50 | inactive | 
Dose-dependent effect | Active | Cc1cnc2[nH]nc(N)c2c1-c1ccccc1 | 4.46 | Non-toxic | inactive | 1.73 | 2.9 | 1.27 | 1.31 | 1.44 | inactive | 3.62 | 5.87 | 4.35 | Active | 1.26 | >50 | inactive | inhibition [18]: Active; Activity (K562 [19]): <50%; pIC50 (K562 [20]): 4.46
Dose-dependent effect | Active | CC1Cc2cnc3[nH]nc(N)c3c2-c2ccccc21 (stereo not given) | 4.44 |  | inactive | 16.5 | 1.55 | 8.89 | 5.38 | 2.11 | inactive | 2.04 | 6.27 | 1.48 | Active | 1.44 | >50 | inactive | Activity (K562 [1]): Dose-dependent effect; pIC50 (PBMC; Homo sapiens, PBMC): 4.44; Activity (K562 [21]): inactive; inhibition [22]: Dose-dependent effect
